The results in this text go back to PubChem BioAssay AID1040 (The Scripps Research Institute Molecular Screening Center, 2008).

Usually inhibition stands for the drop in the measured response relative to a control, in per cent.

Hit rate of the full screen: of about 200,000 compounds, about 2,000 (1%) were called active. Only a selection was taken, and actives are over-represented in it overall. Unmarked numbers belong to inactive results.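 Rule for the calls: active = inhibition above the campaign mean inhibition of all tested compounds plus 3 SD (cut at about 20% in these data); inactive = the rest.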

Chain of Neuropeptide Y receptor type 1 (Homo sapiens) (P25929 whole entry, looked up): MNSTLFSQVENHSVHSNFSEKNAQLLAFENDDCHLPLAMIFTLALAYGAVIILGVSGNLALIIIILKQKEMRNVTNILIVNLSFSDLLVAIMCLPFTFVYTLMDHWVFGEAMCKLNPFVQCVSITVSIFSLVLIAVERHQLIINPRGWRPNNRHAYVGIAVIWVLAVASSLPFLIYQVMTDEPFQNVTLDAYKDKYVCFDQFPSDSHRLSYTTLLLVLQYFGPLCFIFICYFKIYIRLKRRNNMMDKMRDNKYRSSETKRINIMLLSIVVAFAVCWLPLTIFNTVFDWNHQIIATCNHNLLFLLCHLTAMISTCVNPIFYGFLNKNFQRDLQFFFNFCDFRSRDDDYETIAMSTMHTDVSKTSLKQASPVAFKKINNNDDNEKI

This test addresses Neuropeptide Y receptor type 1 (Homo sapiens) (UniProt P25929). The test can be described thus: blockers of human neuropeptide Y Y1 receptor – cell-based, primary screen (AID 1040).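 Note: 0% = DMSO wells given NPY plus isoproterenol and 100% = isoproterenol alone without NPY.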 Conditions: HEK293-CNG Y1 cells, membrane potential fluorescence; at 3.6 µM; active compounds read high; NPY at EC95, then isoproterenol. A digest of the protocol:
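Material: HEK293 Y1/CNG channel cell line; also added: NPY (25 nM), isoproterenol (1 µM), Ro 20-1724 (25 µM); doses: one concentration, 3.6 µM, in 0.4% DMSO; schedule: compound incubation 1 h at room temperature, readout 45 min post-stimulation; technique: membrane potential fluorescence; measure: fluorescence ratio normalized to % inhibition between controls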
`Cc1nn(C)c(C)c1Sc1ccccc1N`: the inhibition is -0.64%.

Take `Cc1ccc(SCC(=O)c2sc(-c3ccccc3)nc2C)cc1`: the inhibition is 8.05%.

For `Clc1ccc(-c2cc(COc3ccccc3)no2)cc1Cl`, the inhibition was 5%.

For the molecule `C/C(=N\NC(=S)NCc1ccccc1)c1ccc(Cl)cc1`, the inhibition was 21.7% (active).

With `Cc1ccc(/C=N/NC(=O)COc2ccccc2-c2ccccc2)cc1`, the inhibition is 22.8% (active).

Take `CCOC1CCCCC1NS(=O)(=O)c1ccc(Cl)cc1` (configuration not stated): the inhibition is 21.4% (active).

As to `COC(=O)Nc1sc2nc(C)cc(C)c2c1-n1cccc1`, the inhibition was 0.35%.

With `O=C1c2ccccc2C(=O)N1c1ccccc1S(=O)C(F)(F)F` (configuration not stated), the inhibition is 21.4% (active).

Take `Fc1ccc2nc(-c3ccccc3)nc(SCc3nnc(-c4ccccc4)o3)c2c1`: the inhibition is 2.58%.

On to `CCOC(=O)C1CCCN(C(=O)c2cccc(S(=O)(=O)N3CCOCC3)c2)C1` (configuration not stated), for which the inhibition was -0.08%.

`CCCC(=O)Nc1ccc(Cl)c(NC(=O)c2ccc(Br)o2)c1`: the inhibition is -1.88%.

As for `CN1CCN(C(=O)/C(=C\c2cccs2)NC(=O)c2cccs2)CC1`, the inhibition was -0.85%.

For `Cc1ccnc(NC(=O)CCC(=O)N(CC(=O)NCc2ccccc2)Cc2ccco2)c1`, the inhibition is 2.07%.

On to `Cc1ccc(C(=O)NCC(=O)O)s1`, for which the inhibition was -2.04%.

Take `COCCNC(=O)C(c1ccc(C)o1)N(Cc1ccccc1)C(=O)Cn1nnc2ccccc21` (configuration not stated): the inhibition was 7.77%.

Turning to `O=C(NC(Nc1nc2ccc([N+](=O)[O-])cc2s1)(C(F)(F)F)C(F)(F)F)c1ccccc1`, the inhibition was 32.9% (active).

Consider `CCC1(CC)NC(=O)N(CC(=O)OCC(=O)NC(=O)c2ccccc2)C1=O`, for which the inhibition is 1.96%.

As to `CCCS(=O)(=O)N1CCC(CCOc2ccccc2)(C(=O)OCC)CC1`, the inhibition is 6.41%.

For the molecule `CCOC(=O)CSc1nc2c(c(=O)n(C)c(=O)n2C)n1Cc1ccccc1F`, the inhibition was 1.86%.

With `CCn1c(COc2ccccc2)nnc1SCC(=O)NCc1ccco1`, the inhibition was -4.68%.

For `CCCCCCC(=O)Nc1nc(C)c(-c2csc(Nc3cccc(OC)c3)n2)s1`, the inhibition is 28.2% (active).

`O=C(c1cc(-c2cccc(O)c2)on1)N1CCc2ccccc2C1`: the inhibition was 2.12%.

Take `CCCCOC(=O)Nc1sc2nc(C)cc(C)c2c1-n1cccc1`: the inhibition was 2.5%.

`O=C(Nc1ccccc1N1CCCCC1)c1cccc(F)c1`: the inhibition is 13.7%.

For the molecule `CC(C)Oc1ccccc1C(=O)NC(CO)C(=O)O` (configuration not stated), the inhibition is -2.02%.

Take `CS/C(=C\[N+](=O)[O-])Nc1ccc(C)cc1`: the inhibition was 10.6%.

In the case of `CCCS(=O)(=O)N1CCCC(C(=O)N2CCN(c3ccccc3)CC2)C1` (configuration not stated), the inhibition is 0.57%.

For the molecule `CCCCCCC(=O)Nc1nc(C)c(-c2csc(Nc3cc(Cl)ccc3OC)n2)s1`, the inhibition was 11.2%.

Consider `COc1ccc(OC)c(NC(=O)CSc2nc(N)c(-c3ccccc3)c(=O)[nH]2)c1`, for which the inhibition was 30.3% (active).

As for `O=C(Nc1ccc(N2C(=O)c3cccc4cccc(c34)C2=O)cc1)c1ccc(N2CCCCC2)c([N+](=O)[O-])c1`, the inhibition is -0.12%.

As for `COc1ccc(C(=O)Nc2c(Cl)cc(Cl)cc2C(=O)N2CCC(C)CC2)cc1`, the inhibition is 7.28%.

On to `CC1CCCN(CCOCCOc2ccccc2-c2ccccc2)C1` (configuration not stated), for which the inhibition is 12.5%.

Consider `O=C(CN1C(=O)NC2(CCCC2)C1=O)NCC1CCCO1` (configuration not stated), for which the inhibition is -1.75%.

As for `Nc1nc(SCC(=O)NNc2c(Cl)cc(Cl)cc2Cl)n[nH]1`, the inhibition was 8.35%.

For the molecule `N=c1c2c(-c3ccccc3)c(-c3ccccc3)n(Cc3ccccc3)c2ncn1CCCO`, the inhibition was 73.2% (active).

As to `CC(=O)N1CC(C)c2scc(C)[n+]2-c2ccccc21` (configuration not stated), the inhibition was 23.1% (active).

For the molecule `OC(COCC1COc2ccccc2O1)CN1CCN(c2ccc(F)cc2)CC1` (configuration not stated), the inhibition is -9.16%.

For the molecule `CC(=O)OC(C)C[N+](C)(C)C` (configuration not stated), the inhibition was 25.2% (active).

Turning to `Cc1ccc2nc(-c3ccncc3)cc(C(=O)Nc3ccc4c(c3)OCCO4)c2c1`, the inhibition is 4.85%.

On to `COC(=O)C1=C(C)N(c2ccc(C)cc2)/C(=C/c2ccc(O)cc2)C1=O`, for which the inhibition is 2.2%.

Consider `O=C(/C=C/c1ccccc1)Nc1nnc(SCC(=O)c2ccc3ccccc3c2)s1`, for which the inhibition is -1.51%.

`O=C(O)c1ccccc1-c1ccccc1C(=O)Nc1nccs1`: the inhibition was 2.4%.

`CNC(=O)COC(=O)c1cc(-c2ccc(OC)cc2)nc2ccccc12`: the inhibition is 3.85%.

As for `OCC1(Cc2ccccc2)CCN(Cc2cc3ccccc3o2)CC1`, the inhibition is 9.75%.

For `Cc1ccc(OCC(=O)Nc2cccc3c2CCCC3)cc1C`, the inhibition was 21.6% (active).

Turning to `CCc1ccccc1NC(=O)CN(C)C(=O)COc1ccc(C)nc1[N+](=O)[O-]`, the inhibition is -0.59%.

On to `CC(=O)Nc1ccc(NC(=O)C(C)OC(=O)c2ccccc2C(=O)c2ccc(Cl)c([N+](=O)[O-])c2)cc1` (configuration not stated), for which the inhibition was 0.15%.

Regarding `Cn1cnnc1SCC(=O)NNC(=O)COc1ccc(Br)cc1`, the inhibition was 10.5%.

Regarding `Cc1cc(C)c2c(-n3cccc3)c(NC(=O)OCc3ccccc3)sc2n1`, the inhibition was 36.9% (active).

With `CCCOc1ccccc1C1CC(=O)Nc2cc3c(cc21)OCO3` (configuration not stated), the inhibition was 8.29%.

With `COc1ccc(CN(CC(=O)NC2CCCC2)C(=O)CCC(=O)Nc2cc(C)on2)cc1`, the inhibition was 1.61%.

On to `CC(Nc1nc(N2CCOCC2)nc2ccccc12)c1ccccc1` (configuration not stated), for which the inhibition is 8.28%.

Turning to `O=C(CN1C(=O)NC(Cc2ccccc2)(Cc2ccccc2)C1=O)NCC1CCCCC1`, the inhibition was 68.1% (active).

Regarding `CC(C[N+](C)(C)C)OC(N)=O` (configuration not stated), the inhibition is -2.3%.

With `N#Cc1c(N)nc2c3c(sc(=N)c2c1N)NC(=O)CC3c1ccccc1Cl` (configuration not stated), the inhibition is 1.18%.

As for `Cc1ccc(SCCC(=O)OCC(=O)Nc2ncc(Cl)cc2Cl)cc1`, the inhibition is 20.4% (active).

As for `O=C(Nc1ccccc1Cl)/C(Cl)=C(\Cl)S(=O)c1ccccc1` (configuration not stated), the inhibition is 27.5% (active).

For `CC(C)Cn1cnc2c1c(=O)n(CC(O)c1ccccc1)c(=O)n2CC(C)C` (configuration not stated), the inhibition is 20.6% (active).

Regarding `CCc1nc(Nc2ccc3nccnc3c2)c2oc3ccccc3c2n1`, the inhibition was -0.08%.

On to `Nc1nonc1-c1nc2ccccc2n1CCC(=O)O`, for which the inhibition was 2.11%.

As to `Cc1ccccc1NC(=O)Cn1c(=O)n(CC2CCCO2)c(=O)c2ccccc21` (configuration not stated), the inhibition was 0.4%.

As to `O=C(CN1CCN(C(=O)c2ccco2)CC1)Nc1ccc2c(c1)OCO2`, the inhibition is 0.97%.

As to `CN(Cc1ccccc1)Cc1ccccc1F`, the inhibition is 0.6%.

Take `O=C(Nn1c(SCc2ccc([N+](=O)[O-])cc2)nc2ccccc2c1=O)c1ccc(F)cc1`: the inhibition is 3.79%.

In the case of `O=C(c1ccc(CSc2ccccc2)cc1)N1CCCCCC1`, the inhibition was -0.16%.

Turning to `CC1CN(CCOc2ccccc2[N+](=O)[O-])CC(C)O1` (configuration not stated), the inhibition is -1.43%.

As to `CC(=O)Oc1ccccc1C1=NN(C(C)=O)C(c2ccccc2)C1` (configuration not stated), the inhibition was 1.31%.

As for `O=C(COC(=O)c1cnc(Cl)c(Cl)c1)NCc1ccco1`, the inhibition is 1.45%.

For `c1cncc(-c2nnc3n2C2(CCCCC2)Cc2ccccc2-3)c1`, the inhibition is 1.15%.

Regarding `COc1cc2c(cc1/C=C1/NC(=O)N(c3ccccc3)C1=O)OCO2`, the inhibition was 6.09%.

In the case of `CCC(=O)Nc1sc(C(=O)Nc2ccccc2)c(C)c1C(=O)OC`, the inhibition was 7.74%.

Consider `Cc1cccc(NC(=S)Nc2ccc(Cl)c(Cl)c2)c1`, for which the inhibition was 1.7%.

For `COc1ccc(C(=O)CSc2nnc(COc3ccccc3)n2Cc2ccco2)cc1`, the inhibition is 24.4% (active).

On to `CC(=O)NCCC(=O)Nc1nc(C)c(Cc2ccc3c(c2)OCO3)s1`, for which the inhibition was 3.53%.

As to `CCN(CCCNC(=O)CSc1cc(=O)n(C)c2cc(Cl)ccc12)Cc1ccccc1`, the inhibition was 1.58%.

For the molecule `COc1ccccc1NC(=O)COC(=O)Cc1ccc(S(=O)(=O)N2CCCCC2)s1`, the inhibition was -4.82%.

Turning to `Cc1ccc2c(c1)C1CN(C)CCC1N2C(=S)Nc1ccc(Cl)cc1Cl` (configuration not stated), the inhibition is 0.03%.

Regarding `COc1ccc(C2Nc3ccccc3C(=O)N2c2ccc(F)cc2)cc1Cn1nnc2ccccc21` (configuration not stated), the inhibition was -0.97%.

With `Cc1cccc(NC(=S)Nc2ccc(Br)cc2)c1`, the inhibition was 3.74%.

Consider `Cc1ccc(-n2c(SCC(=O)Nc3ncc(Cl)cc3Cl)nc3ccccc32)cc1`, for which the inhibition was -2.49%.

`Cc1c(Cl)c([N+](=O)[O-])nn1CCCC(=O)NC(C)c1ccccc1` (configuration not stated): the inhibition was 1.69%.

For the molecule `O=C(O)c1ccc(/C=N/NC(=O)c2ccc(Br)cc2)cc1`, the inhibition was 2.79%.

As for `CC(=O)Nc1nonc1-c1nc2ccccc2n1Cc1ccccn1`, the inhibition is 1.23%.

Turning to `CCC(=O)c1ccc(N2CCN(C(=O)c3cc([N+](=O)[O-])ccc3F)CC2)c(F)c1`, the inhibition was -2.39%.

For the molecule `Cc1cc(C(C)(C)C)oc1C(=O)N(CC(=O)NC1CCCC1)Cc1ccc(Cl)cc1`, the inhibition was 28.1% (active).

Turning to `COc1ccc2c3c(c(=O)oc2c1OCC(=O)C(C)(C)C)CCCC3`, the inhibition was 10.2%.

For the molecule `CCOc1ccc(C(CCc2ccccc2)NC(=O)c2ccc(OC)c(OC)c2)cc1OCC` (configuration not stated), the inhibition was -0.85%.

As for `O=C(CCCNS(=O)(=O)c1cccc2nsnc12)NCCN1CCN(c2ccccc2F)CC1`, the inhibition was 1.63%.

`O=C(C(=O)N1CCc2ccccc2C1)N1CCc2ccccc2C1`: the inhibition was 1.24%.

For the molecule `c1ccc(-c2cc(N3CCCCC3)c3ccccc3n2)cc1`, the inhibition is 15.9%.

With `Cc1cccc(OCC(=O)Nc2ccccc2F)c1`, the inhibition is 5.47%.

Turning to `O=C(Nc1ccc(F)cc1)N1CCCC(c2nc3c(nnn3Cc3ccccc3Cl)c(=O)[nH]2)C1` (configuration not stated), the inhibition is -6.56%.

Take `OC(COc1ccc(CN2CCSCC2)cc1)CN1CCCCC1` (configuration not stated): the inhibition is 6.88%.

With `Cc1cccc2cc(CN(Cc3ccc4c(c3)OCO4)Cc3nnnn3C3CCCC3)c(=O)[nH]c12`, the inhibition is -4.12%.

As to `Cc1ccc(C)c(NC(=S)NCC(c2cccnc2)N2CCOCC2)c1` (configuration not stated), the inhibition was 0.28%.

Consider `CCOc1ccc(S(=O)(=O)NCCSc2ccccc2)cc1`, for which the inhibition is 28.4% (active).

`COC(=O)COc1cccc2c(=O)n(CC(=O)NCCc3ccc(OC)c(OC)c3)ccc12`: the inhibition is -1.97%.

On to `CS(=O)(=O)N1CCCC(C(=O)N2CCOCC2)C1` (configuration not stated), for which the inhibition is 94.5% (active).

Take `CC1CC1C(=O)OCC(=O)c1c(N)n(C)c(=O)n(C)c1=O` (configuration not stated): the inhibition was 0.59%.

As to `O=c1c2ccccc2c(-c2ccccc2)nn1Cc1ccccc1`, the inhibition was 0.35%.

`Cc1ccc(/C=N/NC(=O)c2sccc2OCc2ccc(F)cc2)cc1`: the inhibition is 27.2% (active).

In the case of `Cc1ncc([N+](=O)[O-])n1CCOC(=O)c1ccc(Br)cc1`, the inhibition is -0.91%.

Consider `Cc1cccc(OCCC(=O)Nc2cc(S(=O)(=O)N3CCCCC3)ccc2N2CCOCC2)c1`, for which the inhibition was 2.92%.

For `CCOc1ccc(CCNC(=O)C2=C(C)C(=O)OC23CCC(C)CC3)cc1OCC` (configuration not stated), the inhibition was 8.46%.

`Cc1nonc1C(=O)N/N=C/c1ccc(O)cc1`: the inhibition was -0.92%.

`CCC1(CC)Cc2ccccc2-c2nc3ccccc3c(=O)n21`: the inhibition is 12.8%.

For the molecule `CC1COc2ccccc2N1C(=O)c1cccnc1Cl` (configuration not stated), the inhibition was 1.41%.
